This series is described as follows: Toxicity liver stage against HepG2, at 10uM. Format: cell-based. More on the design: test concentration 10 uM, cell line HepG2-A16-CD81EGFP. The note with it: human, HepG2-A16-CD81EGFP cells; read-out: INHIBITION
The gist of the method:
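Uninfected HepG2-A16-CD81EGFP cells, 3 × 10^3 per well, 1536-well, plated on prespotted compound at 10 μM final, parasite-free screening media added to match infected plates; puromycin 10 μM positive, DMSO 0.5% negative; run in parallel with 48 h PbLuc assay at 37 °C, 5% CO2; viability by CellTiter-Glo luminescence, normalized to controls.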
On to `O=C(CCNC(=O)c1ccc(Cl)cc1)NCc1nc(C2CC2)no1`, for which the cytotoxicity at 10 µM was 0.648%.
For the compound `COc1ccc(-c2cc(C[C@@H]3C[C@H](N(C)C)C3(C)C)no2)cc1`, the cytotoxicity at 10 µM is -1.3%.
On to `O=C(NC[C@@H]1CCCO1)c1cccnc1N1CCCC1c1ccccn1` (stereo not given in full), for which the cytotoxicity at 10 µM was -1.08%.
For the compound `Cc1nn(-c2ncnc3[nH]cnc23)c2c1C(C(C)C)CC(=O)N2` (stereo not given), the cytotoxicity at 10 µM turned out to be 10.8%.
With `COC(=O)CNC(=O)c1cn(-c2ccccn2)c(=O)c2ccccc12`, the cytotoxicity at 10 µM came to 0.0537%.
As for `O=C(NCCc1nccs1)[C@H](c1ccccc1)n1cnnn1`, the cytotoxicity at 10 µM was -0.607%.
As to `CSCC(C)(O)CNC(=O)c1cc(Cl)ccc1Cl` (stereo not given), the cytotoxicity at 10 µM is 9.88%.
`CCOCC(=O)N1C[C@H]2CN(CC3CC3)C(=O)[C@H]2C1`: the cytotoxicity at 10 µM came to 3.94%.
Take `CC(C)NC(=O)N1CCCC2(CCN(c3ccccc3)C2=O)C1` (stereo not given): the cytotoxicity at 10 µM is -2.22%.
With `CN(C)CCO[C@H]1CN(C(=O)c2ccc3c(c2)OCO3)[C@@H]2COC[C@H]12`, the cytotoxicity at 10 µM was -151%.
Consider `NC(=O)N1CC[C@H]2CO[C@H](CNC(=O)c3ccnnc3)[C@H]2C1`, for which the cytotoxicity at 10 µM is -4.7%.
As for `CC(C)c1nc(-c2cc(C(=O)NCCCO)c3ccccn23)cs1`, the cytotoxicity at 10 µM is 9.7%.
In the case of `O=C(c1ccoc1)N1C[C@H]2CC[C@@]3(N=C(c4ccccc4)NC3=O)[C@H]2C1`, the cytotoxicity at 10 µM came to 6.79%.
As for `Cn1cc(CN2CC[C@@H]3O[C@H](C(=O)N4CCOCC4)C[C@@H]32)cn1`, the cytotoxicity at 10 µM is -8.08%.
For `O=C(N[C@@H]1CN(Cc2ccc3c(c2)OCO3)[C@@H]2CCCO[C@@H]21)C1CC1`, the cytotoxicity at 10 µM came to 2.06%.
Under `Cc1cc(-c2ccc(=O)n(CCNC(=O)C3CC3)n2)c(C)o1` stands -10.2%; under `CC(=O)N1CCC(C(=O)c2cnn(-c3ccccc3)c2N)C1` (stereo not given), 5.54%; under `Cc1ncc(-c2ccncc2)c(C2CCN(C(=O)c3ccco3)CC2)n1`, 4%.
With `CNC(=O)C1CN(Cc2cc(C)on2)CCN(C(C)=O)C1` (stereo not given), the cytotoxicity at 10 µM is -3.02%.
Under `Cc1ncsc1C(=O)N1CCC(c2ncncc2-c2ccnc(N)c2)C1` (stereo not given) stands -0.197%.
As to `CC1(C(=O)N2CCN(C3CCCC3)CC2)CNCCO1` (stereo not given), the cytotoxicity at 10 µM was determined as 6.26%.
For the compound `COC(=O)c1c(C(F)(F)F)cnc(OC)c1Cl`, the cytotoxicity at 10 µM came out at 7.03%.
In the case of `CC(O)CN1CCN(Cc2cccc(C#N)c2)CC1` (stereo not given), the cytotoxicity at 10 µM was 9.56%.
Under `Cc1noc(CN(CCO)Cc2cc(Br)ccc2F)n1` stands 2.2%.
On to `O=S1(=O)CCC(c2nnc(-c3cnc4onc(C5CCCC5)c4c3)o2)C1` (stereo not given), for which the cytotoxicity at 10 µM was found to be 1.84%.
Under `COCCCN1Cc2cccc(NC(=O)C(C)(C)C)c2C1` stands 2.06%.
Take `CCC(C)NC(=O)Nc1cccc(OCCCC#N)c1` (stereo not given): the cytotoxicity at 10 µM was -2.01%.
For the compound `CCOCCS(=O)(=O)Cc1ccn(-c2cccc(F)c2)n1`, the cytotoxicity at 10 µM worked out at 4.48%.
For `Cn1cc(C(=O)CC2CCCN2C(=O)c2ccc3[nH]ncc3c2)cn1` (stereo not given), the cytotoxicity at 10 µM is -2.53%.
Take `CN(C)C(C(=O)NCC1(O)CCCCC1)c1c(F)cccc1F` (stereo not given): the cytotoxicity at 10 µM is -5.52%.
For `O=S(=O)(c1c(F)cccc1F)N1CCCC1c1nnc2n1CCCCC2` (stereo not given), the cytotoxicity at 10 µM is 11.2%.
For `CCC(Nc1nc(C(F)(F)F)nc2ccccc12)C(=O)O` (stereo not given), the cytotoxicity at 10 µM was 3.75%.
Under `N#Cc1ccc(CNC(=O)NC2CCCN(c3ncccn3)C2)cc1` (stereo not given) stands 5.38%; under `CC(OCCCNC(=O)c1cccnc1O)c1ccccc1` (stereo not given), 4.88%.
As to `CN(CCNc1cc(N2CCCC2CO)ncn1)Cc1ccccc1` (stereo not given), the cytotoxicity at 10 µM is 15.7%.
Take `c1ccc(-c2nc(CN3CCn4c(nnc4C4CC4)C3)no2)cc1`: the cytotoxicity at 10 µM is -3.47%.
Regarding `CN1CCN(C(=O)C2CCCN2c2ncnc3ccsc23)CC1` (stereo not given), the cytotoxicity at 10 µM turned out to be 9.19%.
Under `COc1cc(C)nc(N2CCN(C(C)c3nc(C4CC4)no3)CC2)n1` (stereo not given) stands 1.46%; under `O=C(NCCNC(=O)c1ccc(Br)cc1)c1ccc(O)cc1`, -0.988%; under `O=C(NCCCO)Nc1ccccc1`, 1.52%.
For the compound `Cc1cc(C(=O)N2CCCC(N3CCNC3=O)C2)nn1C(C)(C)C` (stereo not given), the cytotoxicity at 10 µM is -1.44%.
For the compound `CCOc1ccc(C(=O)N(C)C)cc1NC(=O)c1ccsc1`, the cytotoxicity at 10 µM was -0.12%.
On to `COc1ccc(CNc2nnc(CC(C)(C)C)o2)cc1C#N`, for which the cytotoxicity at 10 µM was -10.1%.
Under `Cn1cc(-c2cccc(CNC(=O)N3CCC[C@@H]3CO)c2)cn1` stands -5.89%.
Regarding `O=C(C1CCCOC1)N1CCCc2ccccc21` (stereo not given), the cytotoxicity at 10 µM turned out to be 10.1%.
Turning to `CN(C)CC1CN(Cc2c(Cl)ccc3cccnc23)CCO1` (stereo not given), the cytotoxicity at 10 µM is 4.2%.
In the case of `O=S(=O)(NC1CCC2(CC1)OCCO2)c1cccc(Br)c1`, the cytotoxicity at 10 µM was -5.65%.
Turning to `COCCNC(=O)N1CC(Cc2ccccc2F)C1`, the cytotoxicity at 10 µM is -6.4%.
On to `Cc1csc(NC(=O)NCCCN2CCC(C(N)=O)CC2)n1`, for which the cytotoxicity at 10 µM is 2.48%.
Under `CCC(C)NS(=O)(=O)Cc1cccc(NC(=O)C2=CCCC2)c1` (stereo not given) stands -0.217%; under `CC(C)(C)OC(=O)N1CCN(S(=O)(=O)CCCC#N)C2(CCCCC2)C1`, -6.1%; under `Cc1noc2ncc(S(=O)(=O)Nc3cc(C(C)(C)C)n[nH]3)cc12`, 3.26%.
Turning to `CCS(=O)(=O)CCNC(=O)NCc1ccccc1-n1cccn1`, the cytotoxicity at 10 µM turned out to be 4.87%.
`CCOc1ccc(C#N)cc1NC(=O)N1CCCC(NC(=O)CC)C1` (stereo not given): the cytotoxicity at 10 µM is 0.711%.
For `O=C(CCc1ccccc1)Nc1ncccc1OC(F)F`, the cytotoxicity at 10 µM is -3.45%.
Under `O=C(CCCn1cncn1)NC1(c2ccccc2)CCC1` stands -11.5%; under `Cc1cccc(N2CCN(C(=O)CN3CCN(CCO)CC3)CC2)c1`, -15.5%.
For the compound `CC(C)Cc1cc(C(=O)NCc2nnc[nH]2)[nH]n1`, the cytotoxicity at 10 µM is -2.95%.
With `COc1ccccc1-c1ncc(CN2CCCC(CCC(N)=O)C2)s1` (stereo not given), the cytotoxicity at 10 µM is -6.34%.
For `CC(C)(C)c1ncc(C(=O)N2CCN(C(=O)c3ccc[nH]3)CC2)c(O)n1`, the cytotoxicity at 10 µM is -6.74%.
With `CCN(CCOc1ccc(F)cc1)C(=O)c1ccncc1Cl`, the cytotoxicity at 10 µM is -3.35%.
`COc1cccc2c1OCC(CNC(=O)Cc1csc(C(C)=O)c1)C2` (stereo not given): the cytotoxicity at 10 µM was -146%.
Under `Cc1ccc(C#N)c(N2CCC3(CCCN(C4CCOCC4)C3=O)C2)n1` (stereo not given) stands -125%.
Take `CC(C)Oc1cc(N2CC[C@@H](N3CCOCC3)[C@H](O)C2)nc(N)n1`: the cytotoxicity at 10 µM was -2.32%.
With `CCn1c(C2CCCN(Cc3ccc4ccccc4n3)C2)nn(C)c1=O` (stereo not given), the cytotoxicity at 10 µM was determined as 0.687%.
Consider `CCCn1ncc(C(=O)N2CCN(C3Cc4ccccc4C3)CC2)c1C`, for which the cytotoxicity at 10 µM is -139%.
On to `O=C(C1CC1)N1CCCN(c2ncnc3c2CCNCC3)CC1`, for which the cytotoxicity at 10 µM was determined as 5.52%.
Under `O=C(NCCC1COc2ccccc2O1)c1ccc(-c2cc[nH]n2)nc1` (stereo not given) stands -6.84%; under `O=C(N[C@@H]1CCCNC1)C1(Oc2ccc(Cl)cc2)CCNCC1`, -4.73%.
For `O=C(O)CNc1cc(-c2cc(C(=O)NC3CC3)ccn2)c2cc[nH]c2n1`, the cytotoxicity at 10 µM is -5.2%.
On to `CN(CC(C)(C)C)c1ccc(C(=O)NCCCc2ccccn2)cn1`, for which the cytotoxicity at 10 µM was -49.1%.
In the case of `CCC1CN(C(=O)c2cccnc2O)CCC(=O)N1Cc1ccccc1` (stereo not given), the cytotoxicity at 10 µM was determined as 3.65%.
In the case of `CC1(C(=O)NCc2cccnc2Oc2ccc(F)cc2F)CCCNC1` (stereo not given), the cytotoxicity at 10 µM is -5.68%.
For `Cc1ccc([C@@H]2CN(C(=O)c3ccc[nH]3)C[C@H]2NC(=O)C2CC2)cc1`, the cytotoxicity at 10 µM was -21.5%.
Under `COc1c(C2CCCN2C(=O)c2csc(C3CC3)n2)c(C)nn1C` (stereo not given) stands 4.53%.
With `O=C(CCOc1ccccc1F)N1CCCCC1Cn1cccn1` (stereo not given), the cytotoxicity at 10 µM was -4.47%.
As for `CC(C)Oc1ccc(C(=O)N2CCCCC2Cn2cccn2)cn1` (stereo not given), the cytotoxicity at 10 µM was -14.9%.
As for `CCn1ccnc1CN1CCCN(C(=O)c2cnn(C)c2)CC1`, the cytotoxicity at 10 µM was -7.25%.
With `Cc1cc(C)c(CNC(=O)N2CCN(c3ccncc3)CC2)c(=O)[nH]1`, the cytotoxicity at 10 µM is -3.57%.
For `Cc1ccccc1C(=O)Nc1cnn(CCN2CCOCC2)c1`, the cytotoxicity at 10 µM is -11.7%.
Under `CCc1nc(CN2CCCC(NCc3nc4ccccc4o3)C2)no1` (stereo not given) stands -3.81%; under `O=C(c1cnc(-c2cnccn2)s1)N1CCCC1Cn1cccn1` (stereo not given), -3.99%.
On to `O=C(CCOCC(F)(F)F)N1CCCC1c1noc(C2CC2)n1` (stereo not given), for which the cytotoxicity at 10 µM stood at 0.111%.
For the compound `c1ccc(-c2noc(CN3CCOC(Cn4cccn4)C3)n2)nc1` (stereo not given), the cytotoxicity at 10 µM was -15%.
For `C[C@@H](NC(=O)c1cccs1)c1onc(-c2cccnc2)c1C(=O)O`, the cytotoxicity at 10 µM is 6.09%.
As to `Cc1nc(Nc2cnccn2)cc(C2CN(C(C)C)C2)n1`, the cytotoxicity at 10 µM was -27.1%.
Regarding `c1cc(CNCC2Cn3nncc3CO2)co1` (stereo not given), the cytotoxicity at 10 µM stood at 7.8%.
Under `CN(C)CCN1CCCC12CCN(C(=O)c1ccco1)CC2` stands 1.49%.
For `Cc1ccc(CN2C[C@@H]3[C@@H](C(=O)NCC4CC4)CCS(=O)(=O)[C@@H]3C2)cc1`, the cytotoxicity at 10 µM was -4%.
With `Cc1cnc(N2C[C@H]3CCN(CC4CC4)C[C@H]3C2)nc1`, the cytotoxicity at 10 µM was determined as 6.34%.
`CCO[C@H]1CO[C@@]2(CCN(Cc3ccc4c(c3)OCO4)C2)C1`: the cytotoxicity at 10 µM was 0.493%.
Under `COc1ccc(CN2C[C@@H](OCc3csc(C)n3)[C@H]3COC[C@H]32)cc1` stands -17.3%; under `CC(NCc1cccc(C#N)c1)c1ccccn1` (stereo not given), -9.61%.
With `CCOCC1CN(Cc2cccnc2)Cc2nn(C)cc21` (stereo not given), the cytotoxicity at 10 µM was -81.6%.
As to `Cc1noc(C)c1CN1CCOC2(CCCN(c3ncccn3)C2)C1` (stereo not given), the cytotoxicity at 10 µM turned out to be 8.27%.

For the origin of these results see ChEMBL document CHEMBL4513216, “Probing the Open Global Health Chemical Diversity Library for Multistage-Active Starting Points for Next-Generation Antimalarials” (ACS Infect Dis, 2020).
